The source made the active and inactive calls. The calls are words filed in the database; no cut-off is given here.
Key:
[1] = Drug metabolism in mouse embryonic stem cells assessed as formation of N-[4-(Ethylamino)phenyl]-5-methyl-3-phenylisoxazole-4-carboxamide at 3 to 5 uM measured after 10 days by HPLC/MS method; format: ADME, cell-based; settings: embryonic stem cell, 240 h
Outline: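 Mouse embryonic stem cells exposed 5 and 10 days to 3 or 5 μM, with DMSO and EB differentiation medium blanks. Medium extracted with chloroform; cells pelleted, saline-washed twice, sonicated in chloroform. UPLC-ESI(+)-QTOF/MS, BEH C18, 0.1% formic acid water/acetonitrile gradient 7–80% B over 5 min, 0.6 mL/min, 40 °C.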

[2] = Induction of necrosis in neonatal rat ventricular cardiomyocytes assessed as release of adenylate kinase at 50 uM measured after 24 hrs by bioluminescence assay; format: cell-based; settings: cardiac muscle cell
Outline: (§1)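 Neonatal rat cardiomyocytes treated 24 h at 50 μM; adenylate kinase released into medium measured by ToxiLight bioluminescence on a luminometer; relative to vehicle, mean ± SD, n = 3.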

[3] = biological target: Transcription factor GATA-4 (Mus musculus) (UniProt Q08369); assay: Inhibition of binding of mouse GATA4 to [32P]-double stranded oligonucleotide expressed in African green monkey COS-1 cells at 50 uM preincubated for 10 mins followed by [32P]-double stranded oligonucleotide addition measured after 20 mins by EMSA method; format: cell-based
Outline: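 Nuclear extracts from COS-1 cells transfected with pMT2-GATA4 or pMT2-NKX2-5 (harvested 48 h) preincubated 10 min with 50 μM compound, then 20 min with 32P-labeled GATA4- or NKX2-5-site probe; native 5% PAGE, phosphorimager quantitation; antibody supershift controls; mean ± SD, n = 3–5.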

[4] = biological target: Parathyroid hormone 2 receptor (Homo sapiens) (UniProt P49190); assay: Agonist activity at human PTH2 receptor expressed in Chem-1 cells assessed as induction of calcium flux at 12.5 uM by fluorescence assay; format: functional, cell-based
Outline: (§2)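 GPCR profiling panel of cell-based functional assays covering 165 GPCRs; agonist mode tested at 12.5 μM and antagonist mode at 10 μM, in duplicate.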

[5] = biological target: Epidermal growth factor receptor (Homo sapiens) (UniProt P00533); assay: Inhibition of human EGFR at 30 uM
Outline: (§3)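 48-kinase profiling panel; compounds tested at 30 μM in duplicate.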

[6] = Induction of aggregation of compounds at 100 uM by nephalometric method
[7] = biological target: Cannabinoid receptor 2 (Homo sapiens) (UniProt P34972); assay: Antagonist activity at human CB2 receptor expressed in rat hematopoietic Chem-4 cells assessed as inhibition of CP55940 induced calcium flux at 10 uM by fluorescence assay; format: functional, cell-based; outline: as §2
[8] = biological target: Cannabinoid receptor 2 (Homo sapiens) (UniProt P34972); assay: Agonist activity at human CB2 receptor expressed in rat hematopoietic Chem-4 cells assessed as induction of calcium flux at 12.5 uM by fluorescence assay; format: functional, cell-based; outline: as §2
[9] = biological target: T1, GATA4/NKX2-5 (Rattus norvegicus) (UniProt P46152+O35767); assay: Inhibition of GATA4/NKX2-5 interaction in neonatal rat ventricular cardiomyocyte hypertrophy model assessed as decrease in mechanical stretching-induced cell surface area at 10 uM after 48 hrs by alpha-actinin/phalloidin/DAPI staining-based fluorescence microscopic method
Outline: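 Neonatal rat ventricular myocytes seeded at 10^6/well on collagen I flexible plates, cultured 48 h, then given 10 μM in serum-free medium under equibiaxial cyclic stretch (0.5 Hz, 10–20%) 48 h; nonstretched controls. Fixed, stained α-actinin/phalloidin/DAPI; α-actinin+ cell area (>200 cells/specimen) normalized to untreated nonstretched; three experiments, mean ± SEM.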

[10] = biological target: Transcription factor GATA-4 (Mus musculus) (UniProt Q08369); assay: Inhibition of mouse GATA4-driven transactivation of luciferase reporter construct containing BNP minimal promoter expressed in African green monkey COS-1 cells after 30 hrs by luminometer; format: cell-based
Outline: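 COS-1 cells co-transfected with firefly luciferase driven by BNP minimal or −90 bp BNP promoter, Renilla pRL-TKd238, and pMT2-GATA4 or empty pMT2. Compounds added 6 h post-transfection in 0.1% DMSO, refreshed with medium at 24 h; lysis at 30 h; dual-luciferase, firefly/Renilla normalized to vehicle; triplicate wells.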

[11] = Stability of compound in DMSO assessed as formation of N-[4-(Ethylamino)phenyl]-5-methyl-3-phenylisoxazole-4-carboxamide at 3 to 5 uM at room temperature measured after 6 months by HPLC/MS method; format: physicochemical; settings: 4383 h
[12] = biological target: Hydroxycarboxylic acid receptor 2 (Homo sapiens) (UniProt Q8TDS4); assay: Agonist activity at human GPR109A expressed in Chem-4 cells assessed as induction of calcium flux at 12.5 uM by fluorescence assay; format: functional, cell-based; outline: as §2
[13] = biological target: Rho-associated protein kinase 1 (Homo sapiens) (UniProt Q13464); assay: Inhibition of human ROCK1 at 30 uM; outline: as §3
[14] = biological target: Mitogen-activated protein kinase 14 (Homo sapiens) (UniProt Q16539); assay: Inhibition of human p38alpha MAPK at 30 uM; outline: as §3
[15] = biological target: Growth hormone secretagogue receptor type 1 (Homo sapiens) (UniProt Q92847); assay: Antagonist activity at human GHS-R at 10 uM by ELISA; settings: in the assay text read “by calcium flux assay” for “by ELISA”; outline: as §2
[16] = biological target: Parathyroid hormone 2 receptor (Homo sapiens) (UniProt P49190); assay: Antagonist activity at human PTH2 receptor expressed in rat Chem-1 cells assessed as inhibition of TIP-39 induced calcium flux at 10 uM by fluorescence assay; format: functional, cell-based; outline: as §2
[17] = Induction of necrosis in endothelin-1 induced neonatal rat ventricular cardiomyocytes assessed as release of adenylate kinase at 50 uM measured after 24 hrs by bioluminescence assay; format: cell-based; settings: cardiac muscle cell; outline: as §1
[18] = biological target: T1, GATA4/NKX2-5 (Rattus norvegicus); assay: Inhibition of GATA4/NKX2-5 interaction in neonatal rat ventricular cardiomyocytes assessed as decrease in endothelin-1 induced mRNA level of ANP at 10 uM preincubated for 1 hr followed by endothelin-1 addition measured after 23 hrs by real-time PCR analysis
Outline: (§4)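 Neonatal rat ventricular myocytes (2–4-day-old Sprague-Dawley or Wistar), preplated, seeded on 6-well plates, moved to complete serum-free medium next day and cultured 24 h. Compounds (10–100 μM) added 1 h before 100 nM endothelin-1 or none; ANP and BNP mRNA quantified by RT-PCR at 24 h, normalized to 18S RNA, relative to vehicle; mean ± SD, n = 3–6.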

[19] = biological target: T1, GATA4/NKX2-5 (Rattus norvegicus); assay: Inhibition of GATA4/NKX2-5 interaction in neonatal rat ventricular cardiomyocytes assessed as decrease in basal mRNA level of BNP at 10 uM after 24 hrs by real-time PCR analysis; outline: as §4
[20] = biological target: Glycogen synthase kinase-3 beta (Homo sapiens) (UniProt P49841); assay: Inhibition of human GSK3-beta at 30 uM; outline: as §3
[21] = biological target: Transcription factor GATA-4 (Rattus norvegicus) (UniProt P46152); assay: Inhibition of binding of GATA4 to [32P]-double stranded oligonucleotide in neonatal rat ventricular cardiomyocytes at 50 uM measured after 24 hrs by EMSA method
Outline: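 Neonatal rat cardiomyocytes treated 24 h with 50 μM; nuclear extracts incubated 20 min with [α-32P]dCTP Klenow-labeled GATA4- or NKX2-5-site oligonucleotide in HEPES/NaCl/KCl/MgCl2 buffer with poly(dI-dC); 5% native PAGE, phosphorimager; supershift with anti-GATA4/NKX2-5; relative to vehicle, mean ± SD, n = 3–5.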

Sequence of Cannabinoid receptor 2 (Homo sapiens) (P34972 whole entry): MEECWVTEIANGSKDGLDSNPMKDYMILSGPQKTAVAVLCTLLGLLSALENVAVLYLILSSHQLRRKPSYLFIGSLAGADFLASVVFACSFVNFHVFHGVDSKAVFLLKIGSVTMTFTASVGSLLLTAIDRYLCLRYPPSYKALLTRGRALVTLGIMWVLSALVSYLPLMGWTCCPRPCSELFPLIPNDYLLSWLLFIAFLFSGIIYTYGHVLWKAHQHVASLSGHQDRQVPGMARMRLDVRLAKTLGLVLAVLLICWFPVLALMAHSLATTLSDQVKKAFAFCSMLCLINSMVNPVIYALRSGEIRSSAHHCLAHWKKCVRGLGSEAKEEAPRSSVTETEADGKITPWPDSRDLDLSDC
Sequence of Parathyroid hormone 2 receptor (Homo sapiens) (P49190 whole entry): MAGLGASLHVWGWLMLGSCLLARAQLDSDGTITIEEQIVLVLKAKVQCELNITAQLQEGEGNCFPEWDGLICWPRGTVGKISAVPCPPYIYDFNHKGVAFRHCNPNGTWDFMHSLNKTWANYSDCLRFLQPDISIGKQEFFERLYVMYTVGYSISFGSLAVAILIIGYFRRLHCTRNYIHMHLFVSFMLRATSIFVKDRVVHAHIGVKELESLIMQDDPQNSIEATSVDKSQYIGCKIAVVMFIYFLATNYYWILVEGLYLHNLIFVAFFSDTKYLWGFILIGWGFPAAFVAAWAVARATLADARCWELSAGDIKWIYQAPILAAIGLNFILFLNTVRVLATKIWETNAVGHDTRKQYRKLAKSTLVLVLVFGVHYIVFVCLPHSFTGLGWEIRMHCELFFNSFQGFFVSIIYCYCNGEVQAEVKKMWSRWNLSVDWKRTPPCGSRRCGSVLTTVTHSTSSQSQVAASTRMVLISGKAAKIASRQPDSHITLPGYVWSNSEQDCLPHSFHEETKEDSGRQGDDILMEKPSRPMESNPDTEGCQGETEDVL
Sequence of Transcription factor GATA-4 (Mus musculus) (Q08369 whole entry): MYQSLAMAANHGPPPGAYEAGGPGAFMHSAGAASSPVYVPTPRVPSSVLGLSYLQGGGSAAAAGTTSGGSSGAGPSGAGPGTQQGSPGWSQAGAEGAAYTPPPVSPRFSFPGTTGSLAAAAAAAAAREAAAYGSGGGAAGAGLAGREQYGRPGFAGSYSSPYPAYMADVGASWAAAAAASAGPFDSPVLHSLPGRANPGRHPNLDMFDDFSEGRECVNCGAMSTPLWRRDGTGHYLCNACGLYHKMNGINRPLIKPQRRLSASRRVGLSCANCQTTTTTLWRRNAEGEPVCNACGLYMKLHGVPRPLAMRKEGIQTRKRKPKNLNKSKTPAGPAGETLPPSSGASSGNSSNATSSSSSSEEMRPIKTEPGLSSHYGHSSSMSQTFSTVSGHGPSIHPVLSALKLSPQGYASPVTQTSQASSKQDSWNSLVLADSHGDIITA
Sequence of Growth hormone secretagogue receptor type 1 (Homo sapiens) (Q92847 whole entry): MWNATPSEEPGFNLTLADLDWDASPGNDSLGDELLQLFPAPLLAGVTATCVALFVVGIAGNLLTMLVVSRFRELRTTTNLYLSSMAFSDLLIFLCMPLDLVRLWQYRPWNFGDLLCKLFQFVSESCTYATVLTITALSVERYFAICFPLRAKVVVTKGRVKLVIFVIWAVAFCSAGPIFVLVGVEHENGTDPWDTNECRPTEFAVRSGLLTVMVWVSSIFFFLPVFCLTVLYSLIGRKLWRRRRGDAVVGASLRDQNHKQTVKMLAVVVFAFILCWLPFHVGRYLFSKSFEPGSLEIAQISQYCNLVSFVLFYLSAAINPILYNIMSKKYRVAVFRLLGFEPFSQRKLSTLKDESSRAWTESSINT
Sequence of Hydroxycarboxylic acid receptor 2 (Homo sapiens) (Q8TDS4 whole entry): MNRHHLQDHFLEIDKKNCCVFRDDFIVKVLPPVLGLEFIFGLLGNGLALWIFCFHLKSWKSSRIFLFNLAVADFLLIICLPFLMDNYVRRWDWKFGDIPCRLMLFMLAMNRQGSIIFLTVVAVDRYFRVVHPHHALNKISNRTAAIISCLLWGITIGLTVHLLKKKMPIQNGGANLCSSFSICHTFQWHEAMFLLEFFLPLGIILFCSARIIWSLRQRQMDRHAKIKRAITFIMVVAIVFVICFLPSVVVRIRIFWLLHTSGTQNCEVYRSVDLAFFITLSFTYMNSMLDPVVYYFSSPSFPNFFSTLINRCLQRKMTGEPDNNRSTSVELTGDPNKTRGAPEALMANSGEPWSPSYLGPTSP
Sequence of Epidermal growth factor receptor (Homo sapiens) (P00533 whole entry): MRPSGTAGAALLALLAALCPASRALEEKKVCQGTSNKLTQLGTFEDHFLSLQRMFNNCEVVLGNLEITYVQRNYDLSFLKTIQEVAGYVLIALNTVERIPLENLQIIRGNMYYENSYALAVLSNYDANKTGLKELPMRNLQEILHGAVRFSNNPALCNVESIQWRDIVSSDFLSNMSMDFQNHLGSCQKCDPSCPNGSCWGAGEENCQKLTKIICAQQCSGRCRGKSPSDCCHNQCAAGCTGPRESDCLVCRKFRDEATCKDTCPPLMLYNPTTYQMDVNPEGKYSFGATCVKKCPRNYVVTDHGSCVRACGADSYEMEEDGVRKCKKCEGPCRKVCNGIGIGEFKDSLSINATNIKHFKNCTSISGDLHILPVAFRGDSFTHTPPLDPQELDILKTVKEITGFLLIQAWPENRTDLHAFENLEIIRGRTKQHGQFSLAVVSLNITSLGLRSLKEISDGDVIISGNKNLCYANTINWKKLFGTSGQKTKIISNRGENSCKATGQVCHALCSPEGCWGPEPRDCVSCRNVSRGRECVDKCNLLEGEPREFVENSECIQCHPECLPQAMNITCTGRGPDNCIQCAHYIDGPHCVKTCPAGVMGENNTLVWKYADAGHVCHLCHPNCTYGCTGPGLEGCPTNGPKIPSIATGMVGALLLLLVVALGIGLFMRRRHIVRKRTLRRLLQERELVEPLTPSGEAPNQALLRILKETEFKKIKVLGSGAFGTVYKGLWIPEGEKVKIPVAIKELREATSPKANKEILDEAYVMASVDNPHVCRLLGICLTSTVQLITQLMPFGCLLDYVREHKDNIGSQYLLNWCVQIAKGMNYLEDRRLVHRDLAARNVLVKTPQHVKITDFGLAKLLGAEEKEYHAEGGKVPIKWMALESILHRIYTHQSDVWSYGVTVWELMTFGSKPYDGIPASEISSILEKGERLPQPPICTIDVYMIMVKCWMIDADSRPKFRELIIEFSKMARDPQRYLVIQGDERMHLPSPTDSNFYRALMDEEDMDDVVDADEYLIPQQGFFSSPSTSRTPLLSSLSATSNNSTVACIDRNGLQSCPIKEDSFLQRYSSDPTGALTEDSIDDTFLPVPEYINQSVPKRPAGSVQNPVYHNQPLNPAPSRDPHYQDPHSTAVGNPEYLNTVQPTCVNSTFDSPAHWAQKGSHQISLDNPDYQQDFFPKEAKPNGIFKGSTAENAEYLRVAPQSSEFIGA
Sequence of Rho-associated protein kinase 1 (Homo sapiens) (Q13464 2-1354 limits assumed): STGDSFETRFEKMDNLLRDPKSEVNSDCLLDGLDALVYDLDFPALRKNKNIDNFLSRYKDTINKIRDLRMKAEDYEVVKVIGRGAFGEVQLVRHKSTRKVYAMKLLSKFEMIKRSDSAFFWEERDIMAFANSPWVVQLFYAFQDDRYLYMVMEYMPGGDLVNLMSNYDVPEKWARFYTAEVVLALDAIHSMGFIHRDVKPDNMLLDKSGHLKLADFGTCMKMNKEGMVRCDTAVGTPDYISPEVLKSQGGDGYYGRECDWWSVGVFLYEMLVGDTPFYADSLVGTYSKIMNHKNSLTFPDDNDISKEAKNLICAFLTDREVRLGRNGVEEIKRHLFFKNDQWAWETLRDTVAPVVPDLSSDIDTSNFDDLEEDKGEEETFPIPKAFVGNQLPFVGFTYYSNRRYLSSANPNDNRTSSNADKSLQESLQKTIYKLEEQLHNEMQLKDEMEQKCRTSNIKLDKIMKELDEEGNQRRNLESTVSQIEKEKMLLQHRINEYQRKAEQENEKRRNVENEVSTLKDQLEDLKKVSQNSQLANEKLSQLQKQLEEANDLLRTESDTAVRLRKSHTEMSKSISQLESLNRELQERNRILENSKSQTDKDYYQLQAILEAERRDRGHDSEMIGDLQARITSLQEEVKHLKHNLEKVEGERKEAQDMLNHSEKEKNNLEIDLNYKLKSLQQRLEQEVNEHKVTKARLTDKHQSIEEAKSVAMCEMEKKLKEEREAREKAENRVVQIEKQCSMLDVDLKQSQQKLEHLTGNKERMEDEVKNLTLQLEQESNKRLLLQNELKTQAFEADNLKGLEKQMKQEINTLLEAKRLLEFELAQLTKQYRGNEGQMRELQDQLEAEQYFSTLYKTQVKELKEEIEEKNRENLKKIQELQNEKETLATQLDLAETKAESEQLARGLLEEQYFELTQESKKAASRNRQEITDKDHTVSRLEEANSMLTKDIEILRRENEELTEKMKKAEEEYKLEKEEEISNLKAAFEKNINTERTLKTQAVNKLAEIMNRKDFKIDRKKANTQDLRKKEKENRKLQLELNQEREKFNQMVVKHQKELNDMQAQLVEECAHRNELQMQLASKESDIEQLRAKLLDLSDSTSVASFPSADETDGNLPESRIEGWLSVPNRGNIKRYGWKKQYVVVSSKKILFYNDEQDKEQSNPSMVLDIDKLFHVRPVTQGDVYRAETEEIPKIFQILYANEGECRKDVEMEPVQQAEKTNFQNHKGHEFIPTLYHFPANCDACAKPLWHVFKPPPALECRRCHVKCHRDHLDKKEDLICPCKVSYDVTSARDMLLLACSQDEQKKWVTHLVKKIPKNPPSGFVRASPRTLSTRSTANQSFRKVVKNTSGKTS
Sequence of Mitogen-activated protein kinase 14 (Homo sapiens) (Q16539 whole entry): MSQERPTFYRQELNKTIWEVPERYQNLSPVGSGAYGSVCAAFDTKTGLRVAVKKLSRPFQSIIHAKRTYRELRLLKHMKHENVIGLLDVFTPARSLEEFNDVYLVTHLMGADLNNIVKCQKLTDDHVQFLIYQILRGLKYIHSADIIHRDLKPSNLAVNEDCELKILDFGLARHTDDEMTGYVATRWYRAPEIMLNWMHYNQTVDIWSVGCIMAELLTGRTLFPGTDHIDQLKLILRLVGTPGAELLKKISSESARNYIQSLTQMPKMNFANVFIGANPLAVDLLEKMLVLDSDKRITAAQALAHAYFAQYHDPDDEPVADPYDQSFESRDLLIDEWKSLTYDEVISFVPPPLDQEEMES

Drug metabolism [1]: Metabolite_Detected
inhibition [3]: inactive
Activity [4]: inactive
inhibition [5]: 54%
inhibition [7]: 91.8%
Activity [8]: inactive
inhibition [10]: Active
Stability [11]: Stable
Activity [12]: inactive
inhibition [13]: inactive
inhibition [14]: inactive
inhibition [15]: 65.2%
inhibition [16]: 59.5%
inhibition [18]: 32%
inhibition [19]: 75%
inhibition [20]: inactive
inhibition [21]: 29%
SMILES: CCN(CC)c1ccc(NC(=O)c2c(-c3ccccc3)noc2C)cc1
Activity [2]: Non-Toxic
Activity [6]: Active
inhibition [9]: Active
Activity [17]: Non-Toxic
